Columns and labels:
Type in all cases: cell-based
[1] = biological target: T1, Keap1/Nrf2 (Homo sapiens) (UniProt Q16236+Q14145); test: Inhibition of Keap1-Nrf2 interaction in HEK293T cells assessed as induction of ARE-luciferase gene expression at 100 uM after 24 hrs relative to control; conditions: HEK-293T
Outline: (§1)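 HEK 293T cells (1 × 105) plated the day before transfection, transiently transfected with 0.1 μg ARE-luc (Nrf2 response element) plasmid by FuGENE6; next day treated with compounds (range 0–100 μM) or sulforaphane 10 μM as positive control for 24 h. Lysates read for luciferase activity; expressed as fold-induction. Cells grown in complete DMEM with 10% FBS, 37 °C, 5% CO2.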

[2] = biological target: T1, Keap1/Nrf2 (Homo sapiens); test: Inhibition of Keap1-Nrf2 interaction in HEK293T cells assessed as induction of ARE-luciferase gene expression at 1 uM after 24 hrs relative to control; conditions: HEK-293T; outline: as §1
[3] = biological target: T1, Keap1/Nrf2 (Homo sapiens); test: Inhibition of Keap1-Nrf2 interaction in HEK293T cells assessed as induction of ARE-luciferase gene expression at 20 uM after 24 hrs relative to control; conditions: HEK-293T; outline: as §1
[4] = Toxicity in HEK293T cells assessed as mortality at 100 uM after 24 hrs LDH assay relative to control; conditions: human, hek-293t
Outline: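 HEK 293T cells cultured in complete DMEM (10% FBS, antibiotics, sodium pyruvate, nonessential amino acids, 2 mM L-glutamine) at 37 °C, 5% CO2. Treated with increasing concentrations of Keap1 ligands for 24 h. Supernatants collected, cells lysed in 1% Triton, and LDH activity measured with buffer containing L(+)-lactic acid and NAD. Mortality reported when over 5%.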

T1 sequence (Q14145 whole entry, looked up): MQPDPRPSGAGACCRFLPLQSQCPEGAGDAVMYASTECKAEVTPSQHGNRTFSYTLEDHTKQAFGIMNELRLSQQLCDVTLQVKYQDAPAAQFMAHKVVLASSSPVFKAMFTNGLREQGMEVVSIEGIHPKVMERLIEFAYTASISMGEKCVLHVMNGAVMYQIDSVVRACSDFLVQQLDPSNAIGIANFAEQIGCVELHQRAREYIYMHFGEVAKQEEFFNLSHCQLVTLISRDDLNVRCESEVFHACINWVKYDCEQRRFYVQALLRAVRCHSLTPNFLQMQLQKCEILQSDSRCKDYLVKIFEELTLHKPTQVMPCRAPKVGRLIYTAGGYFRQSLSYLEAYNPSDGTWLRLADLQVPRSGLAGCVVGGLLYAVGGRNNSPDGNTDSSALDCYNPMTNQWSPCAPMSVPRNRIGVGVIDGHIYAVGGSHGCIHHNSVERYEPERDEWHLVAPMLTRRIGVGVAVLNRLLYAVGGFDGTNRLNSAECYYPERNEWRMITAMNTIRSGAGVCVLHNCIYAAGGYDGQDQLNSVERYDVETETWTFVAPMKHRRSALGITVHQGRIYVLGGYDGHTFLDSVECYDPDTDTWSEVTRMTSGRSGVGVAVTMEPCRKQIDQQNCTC
T1 sequence (Q16236 whole entry, looked up): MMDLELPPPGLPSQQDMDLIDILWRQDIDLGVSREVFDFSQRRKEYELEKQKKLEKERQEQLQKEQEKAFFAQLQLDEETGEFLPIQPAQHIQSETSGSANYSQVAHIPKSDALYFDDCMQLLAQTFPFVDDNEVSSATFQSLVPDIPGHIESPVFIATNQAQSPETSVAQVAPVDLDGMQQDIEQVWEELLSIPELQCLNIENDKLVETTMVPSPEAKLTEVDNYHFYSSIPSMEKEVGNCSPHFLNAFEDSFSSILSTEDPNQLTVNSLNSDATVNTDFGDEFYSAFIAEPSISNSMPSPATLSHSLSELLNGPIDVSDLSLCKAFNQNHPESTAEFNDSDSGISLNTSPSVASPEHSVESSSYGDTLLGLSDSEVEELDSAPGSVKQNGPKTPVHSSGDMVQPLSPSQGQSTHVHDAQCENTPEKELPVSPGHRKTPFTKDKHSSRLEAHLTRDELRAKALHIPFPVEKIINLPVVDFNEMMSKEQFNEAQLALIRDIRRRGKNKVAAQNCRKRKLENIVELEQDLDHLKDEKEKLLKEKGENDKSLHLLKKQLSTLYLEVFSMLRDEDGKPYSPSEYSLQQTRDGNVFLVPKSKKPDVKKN

| fold change (FC) [1] | fold change (FC) [2] | fold change (FC) [3] | SMILES | Activity [4] | mortality [4] [%] |
| --- | --- | --- | --- | --- | --- |
| 29.6 | 2 | 3.11 | CC1(C)C=C(C(=O)O)C(=O)CC1 |  |  |
| 50.6 | 1.36 | 6.46 | COC(=O)C1=CC(C)(C)CCC1=O | Non-Toxic |  |
| 41.9 | 1.05 | 3.2 | COC(=O)C1CC(C)(C)C=CC1=O (stereo not drawn) |  |  |
| 64.7 | 1.15 | 2 | CCCCCCC1CC(C)(C)C=C(C(=O)OC)C1=O (stereo not drawn) | Non-Toxic |  |
| 4.56 | 1.47 | 2.43 | COC(=O)C1(C)CC(C)(C)C=CC1=O (stereo not drawn) |  |  |
| 5.96 | 0.68 | 1.24 | COC(=O)CCC1CC(C)(C)C=C(C(=O)OC)C1=O (stereo not drawn) |  |  |
| 4.6 | 1.17 | 2.75 | COC(=O)C1=CC(C)(C)CC(C)C1=O (stereo not drawn) | Non-Toxic |  |
| 25.3 | 1.34 | 2.05 | C=CCC1CC(C)(C)C=C(C(=O)OC)C1=O (stereo not drawn) | Non-Toxic |  |
| 17.4 | 1.22 | 1.16 | CC1(C)C=C(I)C(=O)CC1 |  |  |
| 1.75 | 0.65 | 2 | COC(=O)C1=CC(C)(C)CC(CC(=O)OC(C)(C)C)C1=O (stereo not drawn) |  |  |
| 1.29 | 1 | 1.85 | COC(=O)C1=CC(C)(C)CCC1O (stereo not drawn) |  |  |
| 1.46 | 0.72 | 0.77 | CC1(C)C=C(CO)C(=O)CC1 |  |  |
| 4.02 | 2.98 | 3.79 | CC1(C)C=C(COC(=O)C2CC(C)(C)CCC2=O)C(=O)CC1 (stereo not drawn) |  |  |
| 17.1 | 1.03 | 2.22 | COC(=O)C1=CC(C)(C)CC(CC#N)C1=O (stereo not drawn) |  |  |
| 10.3 | 1.35 | 3.39 | COC(=O)C1=CC(C)(C)C=CC1=O |  |  |
| 8.71 | 0.49 | 2.2 | COC(=O)C1=CC(C)(C)CC(CC(C)=O)C1=O (stereo not drawn) |  |  |
| 43.4 | 1.33 | 4.42 | CC1(C)C=C(Cl)C(=O)CC1 |  |  |

The next lines start with the compound.

| SMILES | fold change (FC) [1] | fold change (FC) [2] | fold change (FC) [3] | Activity [4] | mortality [4] [%] |
| --- | --- | --- | --- | --- | --- |
| CC1(C)C=C(C(=O)OC(C)(C)C)C(=O)CC1 | 106 | 1.05 | 3.89 |  | 16 |
| COC(=O)C1=CC(C)(C)CC(CCCCC2CC(C)(C)C=C(C(=O)OC)C2=O)C1=O (stereo not drawn) |  | 8.23 |  |  |  |
| COC(=O)C1=CC2(CC(CC3CC4(C=C(C(=O)OC)C3=O)OCCO4)C1=O)OCCO2 (stereo not drawn) | 15.9 | 0.94 | 2.76 |  | 12 |
| COC(=O)C1=CC2(CC(CCCC3CC4(C=C(C(=O)OC)C3=O)OCCO4)C1=O)OCCO2 (stereo not drawn) | 30.9 | 1 | 1.05 |  | 9 |
| COC(=O)C1=CC(C)(C)CC(CCCC2CC(C)(C)C=C(C(=O)OC)C2=O)C1=O (stereo not drawn) |  | 4.71 | 248 |  |  |
| COC(=O)C1=CC(C)(C)CC(C/C=C/CC2CC(C)(C)C=C(C(=O)OC)C2=O)C1=O (stereo not drawn) |  | 15.2 |  |  |  |
| COC(=O)C1=CC(C)(C)CC(CC2CC(C)(C)C=C(C(=O)OC)C2=O)C1=O (stereo not drawn) | 101 | 4.49 | 3.6 |  | 24 |
| CC1(C)C=C(COC(=O)C2=CC(C)(C)CCC2=O)C(=O)CC1 | 121 | 2.02 | 3.78 |  | 15 |
| C=CCOC(=O)C1=CC(C)(C)CCC1=O | 94.8 | 1.39 | 4.36 |  | 17 |
| COC(=O)C1=CC(C)(C)CC(CC(F)(F)F)C1=O (stereo not drawn) | 17.9 | 0.54 | 1.54 |  | 11 |
| COC(=O)C1=CC2(CC(C)C1=O)OCCO2 (stereo not drawn) |  | 0.98 | 2.49 | Non-Toxic |  |
| COC(=O)C1=CC(C)(C)CC(CC#CCC2CC(C)(C)C=C(C(=O)OC)C2=O)C1=O (stereo not drawn) |  | 52.5 |  |  |  |
| C#CCC1CC(C)(C)C=C(C(=O)OC)C1=O (stereo not drawn) | 34.2 | 1.14 | 1.48 |  | 7 |
| COC(=O)C1=CC(C)(C)CC(Cc2ccccc2)C1=O (stereo not drawn) | 48.5 | 0.95 | 0.92 | Non-Toxic |  |
| CCCCCCC1CC2(C=C(C(=O)OC)C1=O)OCCO2 (stereo not drawn) | 20.2 | 1.4 | 2.19 | Non-Toxic |  |
